Experimental findings from ChEMBL document CHEMBL4017500 (J Med Chem, 2017) are described below.

Calls of active or inactive are those of the source. No cut-off for these calls is given here.

In data set [1] the target is Metallo-beta-lactamase type 2 (Klebsiella pneumoniae) (UniProt C7C422). Description: Inhibition of NDM1 in Klebsiella pneumoniae isolate Pd1.54 assessed as potentiation of imipenem-induced antibacterial activity by measuring imipenem MIC at 100 mg/L after 18 to 20 hrs by broth microdilution assay (reference value: 8 mg/L). A general note: Broth dilution looks for growth in wells or tubes with falling amounts of substance.
Sequence of Metallo-beta-lactamase type 2 (Klebsiella pneumoniae) (C7C422 whole entry): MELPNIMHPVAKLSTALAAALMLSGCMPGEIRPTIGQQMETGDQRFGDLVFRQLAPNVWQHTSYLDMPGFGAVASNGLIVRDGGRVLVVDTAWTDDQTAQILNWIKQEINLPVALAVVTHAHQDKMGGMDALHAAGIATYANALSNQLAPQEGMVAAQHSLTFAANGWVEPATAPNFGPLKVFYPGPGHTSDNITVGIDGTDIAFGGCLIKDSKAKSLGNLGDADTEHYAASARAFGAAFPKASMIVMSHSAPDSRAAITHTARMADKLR

For data set [2] the target is unchanged. The data set is described as follows: Inhibition of NDM1 in Klebsiella pneumoniae isolate Pd1.48 assessed as potentiation of imipenem-induced antibacterial activity by measuring imipenem MIC at 100 mg/L after 18 to 20 hrs by broth microdilution assay (reference value: 8 mg/L).
The test system of data set [3] is Escherichia coli. Description: Effect on growth of Escherichia coli isolate Ch8.72 at 100 mg/L after 18 to 20 hrs by broth microdilution assay. The method, boiled down:
(§1)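 Mueller-Hinton broth microdilution per CLSI, triplicate. blaNDM-1 clinical isolates grown from OD600 0.1 to 0.224 (~1–2 × 10^8 CFU/mL), diluted 3 μL into 4997 μL MH, and 100 μL added to 100 μL of compound (100 mg/L) alone. Incubated 37 °C for 18–20 h, then scored for growth.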

The test system of data set [4] is Escherichia coli. Description: Inhibition of NDM1 in Escherichia coli isolate Ah8.73 assessed as potentiation of imipenem-induced antibacterial activity by measuring imipenem MIC at 100 mg/L after 18 to 20 hrs by broth microdilution assay (reference value: 16 mg/L).
Data set [5] addresses Metallo-beta-lactamase type 2 (Klebsiella pneumoniae) (UniProt C7C422). The data set is described as follows: Inhibition of NDM1 in Klebsiella pneumoniae isolate Cm1.62 assessed as potentiation of imipenem-induced antibacterial activity by measuring imipenem MIC at 100 mg/L after 18 to 20 hrs by broth microdilution assay (reference value: 16 mg/L).
Data set [6] has as its target Histone deacetylase 1 (Homo sapiens) (UniProt Q13547). Description: Inhibition of full length human C-terminal FLAG/His-tagged HDAC1 expressed in baculovirus infected sf9 cells at 50 to 100 uM using HDAC substrate 3 preincubated for 5 mins followed by substrate addition measured after 30 mins by fluorescence assay. The method in brief: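 Inhibitor pre-incubated 5 min, then HDAC substrate 3 (20 μM) added, 30 min at 37 °C. Developer added for 15 min at room temperature; fluorescence read at ex/em 360/460 nm. Activity relative to no-inhibitor wells, with 200 μM SAHA as 0%. Run in triplicate.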

Data set [7] relates to Escherichia coli. Description: Inhibition of NDM1 in Escherichia coli isolate Ch8.72 assessed as potentiation of imipenem-induced antibacterial activity by measuring imipenem MIC at 100 mg/L after 18 to 20 hrs by broth microdilution assay (reference value: 16 mg/L).
For data set [8], the system named is Escherichia coli. Description: Inhibition of NDM1 in Escherichia coli isolate Ch8.68 assessed as potentiation of imipenem-induced antibacterial activity by measuring imipenem MIC at 100 mg/L after 18 to 20 hrs by broth microdilution assay (reference value: 16 mg/L).
In data set [9] the test system is histone deacetylase 1/6 (Homo sapiens). The data set is described as follows: Selectivity ratio of compound effect for inhibition of bacterial MBP-fused NDM1 expressed in Escherichia coli BL21(DE3) to compound effect for inhibition of human histone deacetylases HDAC-1/HDAC-6.
Data set [10] deals with Escherichia coli. The data set is described as follows: Effect on growth of Escherichia coli isolate Ch8.68 at 100 mg/L after 18 to 20 hrs by broth microdilution assay. The method, boiled down: as §1
The target in data set [11] is Metallo-beta-lactamase type 2 (Klebsiella pneumoniae) (UniProt C7C422). Description: Inhibition of NDM1 in Klebsiella pneumoniae isolate Cm1.63 assessed as potentiation of imipenem-induced antibacterial activity by measuring imipenem MIC at 100 mg/L after 18 to 20 hrs by broth microdilution assay (reference value: 8 mg/L).
For data set [12], the system named is Escherichia coli. Description: Inhibition of NDM1 in Escherichia coli isolate Ah8.75 assessed as potentiation of imipenem-induced antibacterial activity by measuring imipenem MIC at 100 mg/L after 18 to 20 hrs by broth microdilution assay (reference value: 16 mg/L).
Data set [13] concerns Klebsiella pneumoniae. The data set is described as follows: Effect on growth of Klebsiella pneumoniae isolate Pd1.53 at 100 mg/L after 18 to 20 hrs by broth microdilution assay. The method, boiled down:
as §1

In data set [14] the test system is Escherichia coli. Description: Inhibition of NDM1 in Escherichia coli isolate Ch8.70 assessed as potentiation of imipenem-induced antibacterial activity by measuring imipenem MIC at 100 mg/L after 18 to 20 hrs by broth microdilution assay (reference value: 16 mg/L).
In data set [15] the test system is Bacteria. Description: Binding affinity to bacterial CoCoNDM-1 expressed in Escherichia coli BL21(DE3) assessed as CoCoNDM-1-compound ternary complex formation at 1 equiv by 1H NMR spectroscopic method. The method, boiled down:
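Apo-NDM-1 concentrated to ~1 mM and loaded with 2 equiv CoCl2. Samples in 50 mM HEPES, 150 mM NaCl, 10% D2O, pH 6.8. Compounds from 50–100 mM DMSO stocks titrated in ~5 μL aliquots. 1H spectra recorded at 292 K, 300.16 MHz.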

Sequence of Histone deacetylase 1 (Homo sapiens) (Q13547 whole entry): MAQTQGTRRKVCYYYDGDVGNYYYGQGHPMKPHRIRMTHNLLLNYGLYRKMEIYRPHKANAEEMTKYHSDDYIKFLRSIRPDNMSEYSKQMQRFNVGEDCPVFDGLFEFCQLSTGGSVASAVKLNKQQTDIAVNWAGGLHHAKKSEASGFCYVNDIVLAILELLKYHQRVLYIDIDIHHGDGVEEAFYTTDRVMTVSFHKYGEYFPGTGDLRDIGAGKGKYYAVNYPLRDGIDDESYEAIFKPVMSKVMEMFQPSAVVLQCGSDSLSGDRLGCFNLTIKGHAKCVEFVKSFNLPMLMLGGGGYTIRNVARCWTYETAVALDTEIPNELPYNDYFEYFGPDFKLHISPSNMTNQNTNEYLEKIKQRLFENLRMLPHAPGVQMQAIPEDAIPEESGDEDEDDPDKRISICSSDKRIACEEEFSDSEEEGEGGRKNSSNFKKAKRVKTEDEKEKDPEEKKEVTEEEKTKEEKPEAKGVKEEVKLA

Take `Nc1cccc(-c2cc(C(=O)O)nc(C(=O)O)c2)c1`: the MIC came out at 0.5 µg/mL in data set [1]; 0.5 µg/mL in data set [2]; 0.5 µg/mL in [4]; 1 µg/mL in data set [5]; 0.5 µg/mL in data set [7]; 1 µg/mL in data set [8]. Moreover, the values for the MIC in [11], in [12] and in data set [14] were 1 µg/mL, 0.5 µg/mL and 0.5 µg/mL, respectively. Also, the Activity result in data set [3], in data set [10] and in data set [13] was “Non-Toxic” each time. For the same compound, in data set [6], the inhibition (in general, how much of the control response was suppressed) is below 50%. In data set [9], the Selectivity ratio is 500 to 1000. Further, the result in [15] was Active.
